# Compounds with a hit are over-represented: about 4.1% of the library has one in this group of screens.
# KCNK9 block: KCNK9 potassium channel inhibitors, primary screen, HEK293 cells, thallium flux | FluxOR thallium flux fluorescence; stronger effect = lower value | Potassium channel subfamily K member 9 (Homo sapiens), Q9NPC2 | AID 488922, 2010 | hit rate 1.2% among 310,000 | B-score at 10 µM;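 active = ratio B-score over 3 SD below the library mean, with starting fluorescence within 5 SD of its mean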;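 note: negative B-score means less thallium flux so channel inhibition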
# hERG rescue: hERG rescue from dofetilide block, primary screen, cell-based, CHO-hERG, FluxOR thallium flux, dofetilide IC70 | activation (rescue from dofetilide block), less the hit threshold, % at 10 µM | Voltage-gated inwardly rectifying potassium channel KCNH2 (Homo sapiens), Q12809 | hit rate 0.51% among 310,000 | dofetilide IC70 present;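 active = activation above the mean of controls blocked by dofetilide plus 5 SD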;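 note: thallium influx through hERG after potassium depolarization seen as dye fluorescence rise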
# KCNQ1 block: inhibitors of human KCNQ1 channel, primary screen, cell-based, thallium flux, high-throughput. CHO-K1 KCNQ1, FluxOR thallium flux fluorescence; stronger effect = higher value. hit rate 1.3% among 310,000. B-score at 10 µM;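 active = compounds whose thallium flux B-score, printed positive for inhibition, exceeds three library SD while starting fluorescence stays within three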;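 note: channel opened by potassium depolarization with thallium stimulus after 20 min compound exposure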
# KCC2 mod: KCC2 cotransporter modulators, thallium flux, primary screen, cell-based, HEK293 KCC2, FluoZin-2 fluorescence, MLSMR | Solute carrier family 12 member 5 (Homo sapiens), Q9H2X9 | KCC2 cells, thallium flux FluoZin-2 fluorescence | B-score of Tl+ flux slope (higher = more flux/activation; lower = inhibition) at 10 µM | hit rate 2.2% among 190,000 | AID 1456, 2008;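 active = thallium flux slope and its plate-corrected score both differing from the plate sample mean at a set confidence after two filtering rounds, in either direction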;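 note: slope of fluorescence scaled to starting intensity during 10 to 20 s after thallium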
# KCNK3 block: human KCNK3 channel inhibitors, primary screen, CHO cells, FluxOR thallium flux, B-score | Potassium channel subfamily K member 3 (Homo sapiens), O14649 | B-score at 10 µM | hit rate 0.84% among 340,000 | FluxOR fluorescence; stronger effect = lower value | AID 602410, 2012;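 active = B-score under library mean minus 4 SD, starting fluorescence ratio at most library mean plus 5 SD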;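 note: more negative B-score means stronger inhibition of thallium flux through KCNK3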
# Target sequence (O14649 whole entry, looked up): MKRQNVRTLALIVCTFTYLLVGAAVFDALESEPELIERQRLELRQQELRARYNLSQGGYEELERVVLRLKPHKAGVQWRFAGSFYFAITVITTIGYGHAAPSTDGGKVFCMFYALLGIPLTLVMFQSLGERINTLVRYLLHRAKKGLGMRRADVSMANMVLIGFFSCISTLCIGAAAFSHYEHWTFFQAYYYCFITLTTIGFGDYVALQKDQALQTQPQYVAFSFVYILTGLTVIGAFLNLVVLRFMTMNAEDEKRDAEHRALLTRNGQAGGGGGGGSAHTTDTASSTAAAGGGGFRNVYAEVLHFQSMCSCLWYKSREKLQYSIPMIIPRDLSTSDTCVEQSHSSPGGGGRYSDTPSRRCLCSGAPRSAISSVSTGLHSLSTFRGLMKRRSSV
# KCNQ1 act: potentiators or activators of KCNQ1 channel, primary screen, cell-based, thallium flux, high-throughput | Potassium voltage-gated channel subfamily KQT member 1 (Homo sapiens), P51787 | CHO-K1 KCNQ1, thallium flux FluxOR fluorescence; stronger effect = higher value | B-score at 10 µM | hit rate 0.35% among 310,000 | AID 2648, 2010;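 active = fluorescence ratio B-score, a plate-corrected score, at least three library SD, with initial intensity B-score within 5 SD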
#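 Schedule – 37 °C overnight plating, 90-min dark dye load, 20-min compound pretreatment · System – stable KCNQ1 CHO-K1 line · Probe or stimulus – thallium- and potassium-containing depolarizing buffer · Measured by – kinetic FluxOR fluorescence, 10 s baseline plus 110 s post-stimulus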
# KCC2 secondary: KCC2 modulators in sodium-free buffer, confirmation, cell-based, HEK293 KCC2, thallium flux, secondary assay; shares compounds with KCC2 mod; normalised thallium flux (F/F0 slope) at 10 µM; AID 1713, 2009; FluoZin2 fluorescence; stronger effect = higher value; hit rate 15% among 3,700;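 active = thallium flux slope above the same plate's solvent-only control mean plus 3 SD; inconclusive = the two replicate wells disagree; inactive = no significant difference from solvent-only control wells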
# KCC2 bumet counter: thallium flux persisting under bumetanide in KCC2 cells, confirmation, counter-screen for KCC2 modulator project, cell-based, HEK293 KCC2, FluoZin2, secondary assay 3; hit rate 49% among 3,700; normalized thallium flux at 10 µM; shares compounds with KCC2 mod; AID 1714, 2009; HEK293-KCC2 + bumetanide/ouabain; stronger effect = higher value;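 active = thallium entry rate above the same plate's blocked-transporter control wells by more than 3 SD; inconclusive = the two repeat wells disagree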;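 note: raw slope of fluorescence over initial fluorescence between 10 and 20 s after thallium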
# KCC2 sec2: KCC2 modulators without ouabain present, confirmation, cell-based, HEK293 KCC2, thallium flux, FluoZin2, secondary assay 2; shares compounds with KCC2 mod; thallium flux FluoZin2 fluorescence; actives lie on both sides; F/F0 rise rate, 10–20 s post-thallium; normalized thallium flux at 10 µM; hit rate 23% among 3,700;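 active = thallium flux slope more than 3 SD above or below the plate's solvent-only control mean, mostly below; inconclusive = the two repeat wells disagreed; inactive = no significant shift from solvent-only controls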
# HEK293 Tl flux: thallium flux modulation in parental HEK cells, confirmation, counter-screen for KCC2 modulator project, cell-based, counterscreen 1. shares compounds with KCC2 mod. HEK293 parental cells, thallium flux FluoZin2, ouabain; baseline-ratio fluorescence slope, 10–20 s after thallium. thallium flux rate (normalised fluorescence) at 10 µM. hit rate 46% among 3,700. AID 1716, 2009;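 active = thallium flux rate significantly above the same plate's solvent-only control wells, beyond their mean plus 3 SD; inconclusive = the two replicate wells gave conflicting results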
# KCC2 retest ouab: KCC2 inhibitors and activators, ouabain retest, confirmation, HEK-KCC2 cells. shares compounds with KCC2 mod. HEK293-KCC2, thallium flux FluoZin2 fluorescence; bidirectional: low = inhibitor, high = activator. hit rate 48% among 3,700. AID 1717, 2009. raw Tl+ flux slope (below DMSO = inhibition, above = activation) at 10 µM;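 active = thallium flux slope beyond 3 SD from same-plate DMSO control mean in most replicates, usually higher, sometimes lower; inconclusive = repeat tests gave conflicting results; inactive = no significant difference from controls in most replicates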;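 note: slope of initial-normalized fluorescence between seconds 10 and 20 after thallium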
# HEK293 Tl flux2: native HEK Tl+ uptake effects, second counter-screen – HEK cells, counterscreen 2, counter-screen for KCC2 modulator project, confirmation | shares compounds with KCC2 mod | thallium flux slope at 10 µM | hit rate 33% among 3,700 | AID 1718, 2009 | HEK293 parental, thallium flux FluoZin-2 fluorescence slope;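 active = thallium flux slope above the same plate's solvent-control mean plus 3 SD in both duplicate wells; inconclusive = duplicate wells that disagreed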;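 note: run without ouabain in cells lacking the KCC2 cotransporter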
# Numbers stand for hits; – = inactive; ? = inconclusive; · = no result given.
SMILES,KCNK9 block,hERG rescue,KCNQ1 block,KCC2 mod,KCNK3 block,KCNQ1 act,KCC2 secondary,KCC2 bumet counter,KCC2 sec2,HEK293 Tl flux,KCC2 retest ouab,HEK293 Tl flux2
Cc1ccc(-n2ncc3c(SCC(N)=O)ncnc32)cc1C,–,–,–,·,–,–,·,·,·,·,·,·
CCc1ccc(OCCNC(=O)c2cc(SC)ccc2Cl)cc1,–,–,–,-6.3,–,–,–,–,0.025,–,?,–
O=C1OCCC1Sc1ncnc2sc3c(c12)CCC3 (configuration not stated),–,–,–,3.34,–,–,–,0.0241,?,0.018,?,0.0178
COc1cc(OC)c(NC(=O)C(=O)CC(=O)c2ccc(C)cc2C)cc1Cl,–,–,–,16.4,–,–,–,0.0462,–,0.0191,–,0.0123
COc1cccc(CC(=O)NNC(=O)CN(C)S(=O)(=O)c2ccc(C)cc2)c1,·,·,·,·,–,·,·,·,·,·,·,·
c1ccc(Oc2nc(N3CCOCC3)nc(N3CCOCC3)n2)cc1,–,–,–,·,–,–,·,·,·,·,·,·
Cc1cc(C)c(NC(=O)CN(c2ccccc2)S(=O)(=O)N(C)C)c(C)c1,–,–,–,5.2,–,–,–,–,–,–,–,–
O=C(Nc1nc(-c2ccccc2)cs1)C1CCCCN1S(=O)(=O)c1ccccc1 (configuration not stated),–,–,–,–,–,–,·,·,·,·,·,·
COCCNC(=S)N/N=C(\C)c1ccc(OC(F)F)cc1,–,–,–,–,–,–,·,·,·,·,·,·
O=c1nc2n(c3c1oc1ccccc13)Cc1ccccc1-2,–,–,–,–,·,–,·,·,·,·,·,·
CCN=c1scc(-c2ccc(F)cc2)n1/N=C/c1ccccn1,–,–,–,-5.7,–,–,–,–,0.023,?,0.014,–
Cc1cccc(N/C(=N\S(=O)(=O)c2ccccc2)C(F)(F)F)c1,–,–,–,·,–,–,–,?,–,0.01,–,–
Cn1c(SCc2ccccc2F)nc2ccccc2c1=O,–,–,–,·,–,–,·,·,·,·,·,·
O=C1c2ccccc2-c2cccc(NS(=O)(=O)c3ccc(C(F)(F)F)cc3)c21,–,–,–,·,–,–,?,0.0761,?,0.0232,0.0394,0.0158
